Consider 37 compounds from ChEMBL document CHEMBL4229433, “The synthesis and evaluation of phenoxyacylhydroxamic acids as potential agents for Helicobacter pylori infections” (Bioorg Med Chem, 2018).

The structures appear in SMILES notation.

Assay [1] has as its target T1, Urease subunit alpha/Urease subunit beta (Helicobacter pylori (strain ATCC 700392 / 26695) (Campylobacterpylori), UniProt P69996). The assay can be described thus: Inhibition of Helicobacter pylori ATCC 43504 urease assessed as reduction in ammonia production using urea as substrate preincubated for 1.5 hrs under cell free condition by indophenol method. It is filed as protein-complex assay, Helicobacter pylori NCTC 11637 = CCUG 17874 = ATCC 43504. The essentials:
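Crude urease from H. pylori ATCC 43504 grown 24 h at 37 °C, micro-aerobic, in Brucella broth with 10% sheep blood. Cells were PBS-washed, frozen at −80 °C, sonicated with protease inhibitors, centrifuged, desalted on G-25 and kept in 50% glycerol at 4 °C. Enzyme (10U) was preincubated with compound 1.5 h at room temperature. Ammonia was read by the indophenol method.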

Assay [2] has as its target T2, Urease subunit alpha/Urease subunit beta (Helicobacter pylori (strain ATCC 700392 / 26695) (Campylobacterpylori)) (UniProt P69996+P14916). The experiment in a line: (§1) Inhibition of urease in Helicobacter pylori ATCC 43504 assessed as reduction in ammonia production using urea as substrate preincubated for 1.5 hrs by indophenol method. The conditions noted are these: Helicobacter pylori NCTC 11637 = CCUG 17874 = ATCC 43504. It is filed as protein-complex assay. The essentials: (§2)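 Crude urease from sonicated H. pylori cells (grown 24 h, 37 °C, microaerobic, Brucella broth + 10% sheep blood), PBS-washed, frozen at –80 °C, desalted on Sephadex G-25, stored in 50% glycerol at 4 °C; 10U enzyme preincubated with compound 1.5 h at room temperature; ammonia measured by Weatherburn indophenol method.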

In assay [3] the target is T1, Urease subunit alpha/Urease subunit beta. The assay is described as §1. It is filed as protein-complex assay, Helicobacter pylori NCTC 11637 = CCUG 17874 = ATCC 43504. The essentials:
as §2

Assay [4] has as its target T2, Urease subunit alpha/Urease subunit beta (Helicobacter pylori (strain ATCC 700392 / 26695) (Campylobacterpylori)). The experiment in a line: Ratio of IC50 for inhibition of urease in Helicobacter pylori ATCC 43504 intact cells to IC50 for inhibition of Helicobacter pylori ATCC 43504 urease under cell free condition. The settings on record: Helicobacter pylori NCTC 11637 = CCUG 17874 = ATCC 43504.

Assay [5] deals with T1, Urease subunit alpha/Urease subunit beta. The assay can be described thus: Mixed-type inhibition of Helicobacter pylori ATCC 43504 urease assessed as enzyme-inhibitor complex using urea as substrate preincubated for 1.5 hrs. It is filed as protein-complex assay, Helicobacter pylori NCTC 11637 = CCUG 17874 = ATCC 43504. The essentials:
(§3)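 Ammonia production rate measured by the indophenol method over a urea concentration gradient at each fixed inhibitor concentration. Inhibition type was assigned by nonlinear fitting to the general kinetic equation. Ki and Ki' were taken as the X-axis intercepts of linear fits of the fitted parameters against inhibitor concentration.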

The target is the same in assay [6]. The experiment in a line: Mixed-type inhibition of Helicobacter pylori ATCC 43504 urease assessed as enzyme-substrate-inhibitor complex using urea as substrate preincubated for 1.5 hrs. It is filed as protein-complex assay, Helicobacter pylori NCTC 11637 = CCUG 17874 = ATCC 43504. The essentials: as §3
The target of assay [7] is T2, Urease subunit alpha/Urease subunit beta (Helicobacter pylori (strain ATCC 700392 / 26695) (Campylobacterpylori)). The assay can be described thus: Potency index, ratio of acetohydroxamic acid IC50 to compound IC50 for inhibition of Helicobacter pylori ATCC 43504 urease. The conditions noted are these: Helicobacter pylori NCTC 11637 = CCUG 17874 = ATCC 43504. It is filed as protein-complex assay.

For assay [8] the target is unchanged. The experiment in a line: Potency index, ratio of acetohydroxamic acid IC50 to compound IC50 for inhibition of urease in Helicobacter pylori ATCC 43504. The conditions noted are these: Helicobacter pylori NCTC 11637 = CCUG 17874 = ATCC 43504. It is filed as protein-complex assay.

T2 sequence (P14916 whole entry, looked up): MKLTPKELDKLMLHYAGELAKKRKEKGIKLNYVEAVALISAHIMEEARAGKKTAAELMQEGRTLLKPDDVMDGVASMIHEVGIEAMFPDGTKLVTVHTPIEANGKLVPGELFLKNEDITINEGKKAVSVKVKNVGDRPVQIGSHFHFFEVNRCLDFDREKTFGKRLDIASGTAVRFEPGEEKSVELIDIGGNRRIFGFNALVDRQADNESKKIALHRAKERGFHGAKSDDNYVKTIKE
T2 sequence (P69996 whole entry, looked up): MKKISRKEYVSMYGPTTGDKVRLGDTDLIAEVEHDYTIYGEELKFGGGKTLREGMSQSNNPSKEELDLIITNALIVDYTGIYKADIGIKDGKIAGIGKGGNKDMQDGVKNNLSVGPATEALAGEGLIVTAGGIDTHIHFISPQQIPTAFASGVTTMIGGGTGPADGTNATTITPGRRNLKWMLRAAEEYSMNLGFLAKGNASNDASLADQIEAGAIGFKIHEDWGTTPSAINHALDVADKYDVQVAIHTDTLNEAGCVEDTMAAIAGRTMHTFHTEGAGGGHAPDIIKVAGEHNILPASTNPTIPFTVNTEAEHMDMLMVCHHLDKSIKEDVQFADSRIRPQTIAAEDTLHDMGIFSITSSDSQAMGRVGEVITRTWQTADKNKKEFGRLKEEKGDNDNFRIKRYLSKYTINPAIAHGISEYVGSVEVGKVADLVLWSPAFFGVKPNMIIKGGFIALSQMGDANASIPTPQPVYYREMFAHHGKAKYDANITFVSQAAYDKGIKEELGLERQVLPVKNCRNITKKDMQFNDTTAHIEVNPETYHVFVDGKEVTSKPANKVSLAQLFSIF
T1 sequence (P69996 whole entry): as the sequence (P69996 whole entry, looked up) above
T1 sequence (P14916 whole entry, further chain): as the sequence (P14916 whole entry, looked up) above

By IC50 is commonly meant the point on the concentration scale where inhibition reaches its midpoint. With `O=C(CCOc1cccc(Cl)c1)NO`, the IC50 in assay [1] is 1.23 µM.

`O=C(COc1ccc(Br)cc1)NO`: the IC50 in assay [1] turned out to be 5.35 µM. In the case of `Cc1cc(C)cc(OCC(=O)NO)c1`, the IC50 in assay [1] is 41.9 µM. Same read-out and setting: to `O=C(CCOc1ccccc1)NO` belongs 4.18 µM. Consider `O=C(COc1cc(Cl)cc(Cl)c1)NO`, for which the IC50 in assay [1] is 3.22 µM. With `O=C(COc1cccc(Cl)c1Cl)NO`, the IC50 in assay [1] came to 179 µM.

In the case of `O=C(CCOc1ccc(Br)cc1)NO`, in assay [2], the inhibition entry is “Dose-dependent effect”. In addition, the IC50 was 16.3 µM in assay [3] and 0.86 µM in assay [1]. Further, in assay [4], the Ratio IC50 fell in the range of 14 to 24. Consider `O=C(COc1ccccc1F)NO`, for which the IC50 in assay [1] was 121 µM. On to `O=C(COc1cc(F)cc(F)c1)NO`, for which the IC50 in assay [1] is 205 µM. For the compound `O=C(COc1cccc(Cl)c1)NO`, in assay [1], the IC50 was 10.4 µM.

Consider `Cc1ccc(OCC(=O)NO)cc1`, for which the IC50 in assay [1] is 57.1 µM. The same measure, in the same setting: next, `O=C(COc1ccc(Cl)cc1)NO`: 1.26 µM; `O=C(COc1ccccc1Cl)NO`: 78.5 µM. On the same count and under the same terms, to `Cc1ccc(OCCC(=O)NO)cc1` belongs 1.38 µM; to `COc1ccc(OCCC(=O)NO)cc1`, 8.35 µM; to `O=C(CCOc1cc(F)cc(F)c1)NO`, 5.09 µM.

In the case of `O=C(COc1cccc([N+](=O)[O-])c1)NO`, the IC50 in assay [1] is 94.7 µM. By Ki is commonly meant the equilibrium dissociation constant of an inhibitor or competing ligand from its target. For the compound `O=C(CCOc1ccc(Cl)cc1)NO`, the inhibition result in assay [2] was “Dose-dependent effect”. In addition, the IC50 in assay [3] amounted to 8.2 µM; in assay [1], 0.44 µM. Further, the Ratio IC50 in assay [4] fell in the range of 14 to 24. Besides, the values for the Ki in assay [5] and in assay [6] were 0.043 µM and 0.054 µM, respectively.

In the case of `Cc1cc(C)cc(OCCC(=O)NO)c1`, the IC50 in assay [1] was determined as 10.4 µM. The same measure, in the same setting: next, `O=C(COc1cccc(F)c1)NO`: 27 µM. As for `O=C(COc1ccc(Cl)c(Cl)c1)NO`, the inhibition result in assay [2] was “Dose-dependent effect”. The IC50 was 12.8 µM in assay [3] and 0.52 µM in assay [1]. Besides, the Ratio IC50 in assay [4] was 14 to 24. Turning to `O=C(COc1cc(Cl)ccc1Cl)NO`, in assay [1], the IC50 is 9.02 µM.

`O=C(COc1ccc([N+](=O)[O-])cc1)NO`: in assay [1], the IC50 was 62.1 µM.

As to `O=C(COc1ccccc1[N+](=O)[O-])NO`, the IC50 in assay [1] came to 144 µM.

Regarding `O=C(COc1ccccc1)NO`, the IC50 in assay [1] turned out to be 131 µM. The same measure, in the same setting: to `Cc1ccccc1OCCC(=O)NO` belongs 6.74 µM.

Consider `O=C(COc1ccc(F)cc1)NO`, for which the IC50 in assay [1] was 18.9 µM. For the compound `COc1ccc(OCC(=O)NO)cc1`, in assay [1], the IC50 was found to be 49.5 µM. With `O=C(COc1ccc(Cl)cc1Cl)NO`, in assay [2], the inhibition entry is “Dose-dependent effect”. Further, the IC50 in assay [3] amounted to 21.4 µM; in assay [1], 0.83 µM. In addition, the Ratio IC50 in assay [4] lay within 14 to 24. `O=C(CCOc1ccc(Cl)c(Cl)c1)NO`: the Ratio IC50 in assay [7] is over 450; in assay [8] it was over 120; in assay [4], 14 to 24. Also, the inhibition result in assay [2] was “Dose-dependent effect”. Moreover, the IC50 in assay [3] was 0.89 µM; in assay [1], 0.061 µM. As for `Cc1cccc(OCCC(=O)NO)c1`, in assay [1], the IC50 stood at 3.38 µM. Still for that read-out and setting: to `Cc1ccccc1OCC(=O)NO` belongs 154 µM; to `O=C(CCOc1ccc(F)cc1)NO`, 1.13 µM; to `O=C(CCOc1cc(Cl)ccc1Cl)NO`, 13.1 µM. Same read-out and setting: to `O=C(CCOc1cccc(F)c1)NO` belongs 2.05 µM. Still for that read-out and setting: next, `Cc1cccc(OCC(=O)NO)c1`: 85.1 µM. `O=C(COc1c(Cl)cccc1Cl)NO`: the IC50 in assay [1] worked out at 353 µM.
